This passage reports Ki and CLint scaled results from ChEMBL document CHEMBL1142770, “Structure-activity relationships of 1,3,5-triazine-2,4,6-triones as human gonadotropin-releasing hormone receptor antagonists” (Bioorg Med Chem Lett, 2005).

As a reminder, the pKi is the Ki on a negative log10 scale, so that one unit is a factor of ten. A higher pKi goes with a small Ki.

pKi: −log10 of the molar value.

In one data set the target is T1, Gonadotropin-releasing hormone receptor (Homo sapiens, UniProt P30968).
T1 sequence (P30968 whole entry): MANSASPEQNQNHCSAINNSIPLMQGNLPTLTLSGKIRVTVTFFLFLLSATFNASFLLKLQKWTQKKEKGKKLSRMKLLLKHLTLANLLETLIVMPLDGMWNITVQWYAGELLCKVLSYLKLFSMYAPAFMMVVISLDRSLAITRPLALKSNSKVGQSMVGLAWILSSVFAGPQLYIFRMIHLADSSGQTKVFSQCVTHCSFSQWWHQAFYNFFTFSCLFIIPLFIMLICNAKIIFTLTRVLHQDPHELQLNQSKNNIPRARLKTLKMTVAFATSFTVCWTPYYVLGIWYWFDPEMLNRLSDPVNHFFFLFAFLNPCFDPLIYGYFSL
Description: In vitro ability to inhibit des-Gly[125I-Tyr, DLeu, NMeLeu,Pro-NEt]-GnRH radioligand binding to the cloned human GnRH receptor stably expressed in HEK293 cells. Format: cell-based.
Conditions: not given
The method, boiled down: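 A standard antagonist on each plate controlled for plate-to-plate variation. Key compounds were run in three to eight independent experiments.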
Take `COc1cccc(-n2c(=O)n(Cc3ccccc3F)c(=O)n(C[C@H](N)c3ccccc3)c2=O)c1F`: the pKi was 7.96. The same measure, in the same setting: under `COc1cccc(-n2c(=O)n(CCC(N)c3cccc(F)c3)c(=O)n(Cc3c(F)cccc3F)c2=O)c1` (centres undefined) stands 7.18. Same read-out and setting: under `COc1cccc(-n2c(=O)n(Cc3c(F)cccc3C(F)(F)F)c(=O)n(C[C@H](N)c3ccccc3)c2=O)c1F` stands 8.52. Still for that read-out and setting: under `COc1cccc(-n2c(=O)n(Cc3c(F)cccc3F)c(=O)n(CC(N)c3ccccc3F)c2=O)c1` (centres undefined) stands 6.92; under `COc1cccc(-n2c(=O)n(CCC(N)c3ccc(F)cc3)c(=O)n(Cc3c(F)cccc3F)c2=O)c1` (centres undefined), 7.08; under `COc1ccccc1Cn1c(=O)n(C[C@H](N)c2ccccc2)c(=O)n(-c2cccc(OC)c2F)c1=O`, 6.92. Consider `COc1cccc(-n2c(=O)n(Cc3ccccc3C)c(=O)n(C[C@H](N)c3ccccc3)c2=O)c1F`, for which the pKi is 7.54.

In turn, `COc1cccc(-n2c(=O)n(Cc3c(F)cccc3F)c(=O)n(CC(N)c3ccccc3F)c2=O)c1F` (centres undefined) gave a pKi of 7.70.

Take `COc1cccc(-n2c(=O)n(CCC(N)c3ccccc3C)c(=O)n(Cc3c(F)cccc3F)c2=O)c1` (centres undefined): the negative logarithm of the Ki (pKi) was 7.12. Compared with the last molecule, the pKi is 0.58 log units lower. In turn, `COc1cccc(-n2c(=O)n(Cc3cccnc3Cl)c(=O)n(C[C@H](N)c3ccccc3)c2=O)c1F` gave a pKi of 7.18. This pKi and that of the molecule before are within 0.2 log units of each other. The same measure, in the same setting: next, `COc1cccc(-n2c(=O)n(Cc3c(F)cccc3F)c(=O)n(CC(CN)c3ccccc3)c2=O)c1` (centres undefined): 7.55. For the molecule `COc1cccc(-n2c(=O)n(Cc3ccccc3Cl)c(=O)n(C[C@H](N)c3ccccc3)c2=O)c1F`, the pKi was 7.70. Same read-out and setting: under `COc1cccc(-n2c(=O)n(CCC(N)c3cccs3)c(=O)n(Cc3c(F)cccc3F)c2=O)c1` (centres undefined) stands 7.57. Same read-out and setting: under `COc1cccc(-n2c(=O)n(Cc3c(F)cccc3F)c(=O)n(CC(N)CC(C)C)c2=O)c1F` (centres undefined) stands 6.21; under `COc1cccc(-n2c(=O)n(Cc3c(F)cccc3Cl)c(=O)n(C[C@H](N)c3ccccc3)c2=O)c1F`, 8.30. For the molecule `COc1cccc(-n2c(=O)n(CCC(N)c3ccccc3F)c(=O)n(Cc3c(F)cccc3F)c2=O)c1` (centres undefined), the pKi was 6.10.

`COc1cccc(-n2c(=O)n(CC[C@H](N)c3ccccc3)c(=O)n(Cc3c(F)cccc3F)c2=O)c1F` gave a pKi of 7.62. The molecule `COc1cccc(-n2c(=O)n(CCC(N)c3ccccc3)c(=O)n(Cc3c(F)cccc3F)c2=O)c1` (centres undefined) had a pKi of 7.15. Same read-out and setting: next, `COc1cccc(-n2c(=O)n(CCC(N)c3cccnc3)c(=O)n(Cc3c(F)cccc3F)c2=O)c1` (centres undefined): 6.24; `COc1cccc(-n2c(=O)n(CC3CCCCC3)c(=O)n(C[C@H](N)c3ccccc3)c2=O)c1F`: < 5.00. `COc1cccc(-n2c(=O)n(C[C@H](N)c3ccccc3)c(=O)n(C(C)c3c(F)cccc3F)c2=O)c1F` (some centres undefined) had a pKi of 6.20. The same measure, in the same setting: under `COc1cccc(-n2c(=O)n(Cc3c(F)cccc3F)c(=O)n(C[C@H](N)c3ccccc3)c2=O)c1F` stands 8.05; under `COc1cccc(-n2c(=O)n(Cc3c(Cl)cccc3C#N)c(=O)n(C[C@H](N)c3ccccc3)c2=O)c1F`, 7.14. Turning to `COc1cccc(-n2c(=O)n(CCC(N)c3ccccc3Cl)c(=O)n(Cc3c(F)cccc3F)c2=O)c1` (centres undefined), the negative logarithm of the Ki (pKi) is 6.74. Regarding `COc1cccc(-n2c(=O)n(Cc3c(Cl)cccc3Cl)c(=O)n(C[C@H](N)c3ccccc3)c2=O)c1F`, the pKi was 7.44. The same measure, in the same setting: under `COc1cccc(-n2c(=O)n(CC[C@H](N)CC(C)C)c(=O)n(Cc3c(F)cccc3F)c2=O)c1F` stands 5.82.

System in a further data set: not listed separately
The experiment in a line: Intrinsic clearance in human liver microsomes(HLM) for metabolic stability. To be noted: read-out: CI. Format: ADME, Microsome. In general terms: Liver microsomes are a subcellular fraction often used to study metabolism.
`COc1cccc(-n2c(=O)n(Cc3ccccc3C#N)c(=O)n(C[C@H](N)c3ccccc3)c2=O)c1F`: the CLint scaled was found to be 249 mL/min/kg. Same read-out and setting: under `COc1cccc(-n2c(=O)n(Cc3c(F)cccc3Br)c(=O)n(C[C@H](N)c3ccccc3)c2=O)c1F` stands 158 mL/min/kg.

Turning to `COc1cccc(-n2c(=O)n(Cc3ccccc3OC(F)(F)F)c(=O)n(C[C@H](N)c3ccccc3)c2=O)c1F`, the CLint scaled is 146 mL/min/kg.
